Series [1] in a line: melting temperature; fluorescence melt of hairpins on a sequencing array, two-state fit, raised by 9.35 °C to match UV melts. The conditions noted are these: sodium 0.088 M. An outline of the steps:
(§1)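 Melting temperature and folding enthalpy were obtained by bootstrapped two-state fitting. Fits used Cy3 fluorescence of library hairpins with annealed Cy3 and quencher oligos on a sequenced MiSeq flow cell, imaged in 50 mM Na-HEPES pH 8.0, 25 mM NaCl in 2.5 °C steps up to 60 °C and normalised to pre-quench Cy3 and control constructs. Four replicates were combined by inverse-variance weighting, and fitted temperatures were raised by 9.35 °C to match UV melts.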

The nature of series [2]: folding enthalpy; higher = less favourable; fluorescence melt of hairpins on a sequencing array, two-state fit. The conditions noted are these: sodium 0.088 M. An outline of the steps:
as §1

Regarding GAACTTGGAAACAGGTTC ((((.((....)).)))), the Tm in series [1] stood at 41 °C. In addition, the folding enthalpy in series [2] was -32.2 kcal/mol.
Turning to GAAGAACGAAAGTTTTTC (((.(((....))).))), the Tm in series [1] worked out at 36 °C. The folding enthalpy in series [2] is -28.8 kcal/mol.
Regarding GAAGAAGAAATTCTTC ((((((....)))))), in series [1], the Tm was found to be 38.1 °C. For the same sequence, the folding enthalpy in series [2] was -18.5 kcal/mol.
As for GAAGAAGCGAAAGCTTTC (((..(((....)))))), the Tm in series [1] was 30.1 °C. The folding enthalpy in series [2] is -9.3 kcal/mol.
The corresponding values for GAAGACCGAAAGGTGTTC (((.(((....))).))) are 52 °C and -33 kcal/mol.
The corresponding values for GAAGACGAAAGTCCGTTC ((((((....)))..))) are 27.6 °C and -8.8 kcal/mol.
Consider GAAGACGAAAGTCGTTTC ((((((....)))..))), for which the Tm in series [1] was 35.3 °C. Further, the folding enthalpy in series [2] was -12.1 kcal/mol.
The matching figures for GAAGACGCGAAAGCGTTC (((..(((....)))))): 32.1 °C and -7.5 kcal/mol.
The corresponding values for GAAGAGAAATCTTC (((((....))))) are 30.6 °C and -10.9 kcal/mol.
Take GAAGATGGAAACATTTTC (((.(((....))).))): the Tm in series [1] turned out to be 30.4 °C. In addition, the folding enthalpy in series [2] is -21.9 kcal/mol.
The matching figures for GAAGCCGAAAGGCAGTTC ((((((....)))..))): 30 °C and -9.04 kcal/mol.
The corresponding values for GAAGCCGAAAGGCATTTC ((((((....)))..))) are 25.9 °C and -6.75 kcal/mol.
The matching figures for GAAGCCGAAAGGCCCTTC ((((((....)))..))): 31.3 °C and -11.8 kcal/mol.
As for GAAGCCGAAAGGCTCTTC ((((((....)))..))), the Tm in series [1] turned out to be 56.6 °C. Besides, the folding enthalpy in series [2] is -20.8 kcal/mol.
Regarding GAAGCCGGAAACGACTTC ((((.((....)).)))), the Tm in series [1] was found to be 46 °C. Besides, the folding enthalpy in series [2] is -34.4 kcal/mol.
The matching figures for GAAGCCGGAAACGGTTTC (((.(((....))).))): 49.9 °C and -40.2 kcal/mol.
With GAAGCTGGAAACAGCTTC (((((((....))))))), the Tm in series [1] stood at 62.7 °C. For the same sequence, the folding enthalpy in series [2] is -40.9 kcal/mol.
The corresponding values for GAAGGACGAAAGTCTTC (((.(((....)))))) are 39.8 °C and -14.7 kcal/mol.
On to GAAGGAGGAAACTCCTCC (.(((((....))))).), for which, in series [1], the Tm stood at 40.9 °C. Further, the folding enthalpy in series [2] is -12.7 kcal/mol.
The corresponding values for GAAGGAGGAAACTCTTTC (((.(((....))).))) are 31.6 °C and -20.7 kcal/mol.
On to GAAGGAGGAAACTTCTTC ((((.((....)).)))), for which the Tm in series [1] is 46.8 °C. Also, the folding enthalpy in series [2] is -35.7 kcal/mol.
The matching figures for GAAGGCGAAAGCCAATTC ((((((....)))..))): 39.5 °C and -11.2 kcal/mol.
For GAAGGCGAAAGCCAGTTC ((((((....)))..))), in series [1], the Tm is 29.7 °C. Moreover, in series [2], the folding enthalpy is -10.2 kcal/mol.
For GAAGGCGGAAACGCCCTC ((.((((....)))).)), the Tm in series [1] worked out at 35.1 °C. Also, the folding enthalpy in series [2] was -8.85 kcal/mol.
The corresponding values for GAAGGCGGAAACGCCTCC (.(((((....))))).) are 42.3 °C and -8.57 kcal/mol.
In the case of GAAGGGCCGAAAGGCTTC (((..(((....)))))), the Tm in series [1] amounted to 23 °C. Moreover, the folding enthalpy in series [2] is -7.08 kcal/mol.
The corresponding values for GAAGGGCGAAAGCCGTTC (((.(((....))).))) are 56.6 °C and -22.7 kcal/mol.
As for GAAGGGCGAAAGCCTTTC (((.(((....))).))), the Tm in series [1] was determined as 49.4 °C. Besides, the folding enthalpy in series [2] is -17.9 kcal/mol.
Turning to GAAGGGGCGAAAGCCTTC (((..(((....)))))), in series [1], the Tm turned out to be 35.2 °C. Moreover, in series [2], the folding enthalpy was -9.14 kcal/mol.
Turning to GAAGGTGAAAACCTTC ((((((....)))))), the Tm in series [1] was 57.2 °C. In series [2], the folding enthalpy is -28.7 kcal/mol.
Take GAAGTAGAAATACTTC ((((((....)))))): the Tm in series [1] was 42.5 °C. The folding enthalpy in series [2] was -26.5 kcal/mol.
The corresponding values for GAAGTCCGAAAGGATTC (((.(((....)))))) are 33.8 °C and -14.1 kcal/mol.
As to GAAGTCGAAAGACTTC ((((((....)))))), in series [1], the Tm was determined as 65.7 °C. In series [2], the folding enthalpy is -34.2 kcal/mol.
Take GAAGTCGGAAACGACTCC (.(((((....))))).): in series [1], the Tm was determined as 41.3 °C. Moreover, the folding enthalpy in series [2] is -13.2 kcal/mol.
In the case of GAAGTCGGAAACGATTTC (((.(((....))).))), the Tm in series [1] came to 44.2 °C. For the same sequence, the folding enthalpy in series [2] was -30.6 kcal/mol.
The matching figures for GAAGTCGGAAACGGTTTC (((..((....))..))): 28.4 °C and -8.25 kcal/mol.
As to GAATAAGGAAACTTATTC (((((((....))))))), the Tm in series [1] was determined as 44.6 °C. In addition, the folding enthalpy in series [2] is -33.5 kcal/mol.
For GAATACACGAAAGTGTTC (((..(((....)))))), the Tm in series [1] was determined as 27.3 °C. Also, the folding enthalpy in series [2] is -13.4 kcal/mol.
On to GAATACCGAAAGGTCTTC (((.(((....))).))), for which, in series [1], the Tm came out at 36.7 °C. The folding enthalpy in series [2] is -24.1 kcal/mol.
For GAATACCGAAAGGTTTC (((.(((....)))))), in series [1], the Tm amounted to 39.2 °C. In addition, the folding enthalpy in series [2] was -16.5 kcal/mol.
The matching figures for GAATACGAAAGTAGATTC ((((((....)))..))): 29.1 °C and -20.3 kcal/mol.
Regarding GAATACGGAAACGTATTC (((((((....))))))), the Tm in series [1] stood at 55.7 °C. For the same sequence, the folding enthalpy in series [2] is -36.5 kcal/mol.
The corresponding values for GAATAGGGAAACCTATCC (.(((((....))))).) are 26.4 °C and -15.5 kcal/mol.
Take GAATATCCGAAAGGATTC (((..(((....)))))): the Tm in series [1] came to 28.5 °C. In addition, the folding enthalpy in series [2] is -13.4 kcal/mol.
The corresponding values for GAATCCGAAAGGATGTTC ((((((....)))..))) are 37.3 °C and -13.8 kcal/mol.
The matching figures for GAATCCGAAAGGATTC ((((((....)))))): 66.5 °C and -37 kcal/mol.
As to GAATCCGGAAACGGATCC (.(((((....))))).), the Tm in series [1] worked out at 40.6 °C. Besides, the folding enthalpy in series [2] is -14.2 kcal/mol.
The matching figures for GAATCCGGAAACGGGTTC (((.(((....))).))): 52.2 °C and -33.5 kcal/mol.
The matching figures for GAATCGAAAGATTC (((((....))))): 50.9 °C and -27.4 kcal/mol.
The matching figures for GAATCGCGAAAGCGCTTC (((.(((....))).))): 43.2 °C and -18.1 kcal/mol.
On to GAATCGGGAAACTGGTTC (((.(.(....).).))), for which, in series [1], the Tm is 29.3 °C. In addition, the folding enthalpy in series [2] was -19.8 kcal/mol.
For the sequence GAATCTCCGAAAGGATTC (((..(((....)))))), the Tm in series [1] was determined as 28.7 °C. Further, the folding enthalpy in series [2] is -13.5 kcal/mol.
Regarding GAATCTGGAAACAGACTC ((.((((....)))).)), the Tm in series [1] worked out at 29.1 °C. Besides, the folding enthalpy in series [2] is -17.7 kcal/mol.
As for GAATCTGGAAACGGATTC (((((.(....).))))), in series [1], the Tm came out at 44.8 °C. Moreover, the folding enthalpy in series [2] is -35.1 kcal/mol.
The corresponding values for GAATGACGAAAGTCGTTC (((.(((....))).))) are 54.7 °C and -34.4 kcal/mol.
As for GAATGAGGAAACCCATTC (((((.(....).))))), in series [1], the Tm was 36.1 °C. Moreover, in series [2], the folding enthalpy is -20.9 kcal/mol.
In the case of GAATGCACGAAAGTGTTC (((..(((....)))))), the Tm in series [1] was determined as 23.1 °C. In addition, the folding enthalpy in series [2] is -8.75 kcal/mol.
The corresponding values for GAATGCCGAAAGGCTTTC (((.(((....))).))) are 48 °C and -21.7 kcal/mol.
As for GAATGCGCGAAAGCGTTC (((..(((....)))))), the Tm in series [1] came out at 26.1 °C. For the same sequence, the folding enthalpy in series [2] is -8.39 kcal/mol.
As for GAATGCGGAAACGCACTC ((.((((....)))).)), the Tm in series [1] came to 38.4 °C. Further, the folding enthalpy in series [2] is -13.1 kcal/mol.
With GAATGGCCGAAAGGCTTC (((..(((....)))))), in series [1], the Tm came out at 27.6 °C. Moreover, the folding enthalpy in series [2] was -6.89 kcal/mol.
With GAATGTGGAAACACGTTC (((.(((....))).))), the Tm in series [1] is 47.8 °C. Further, in series [2], the folding enthalpy was -32.3 kcal/mol.
The corresponding values for GAATGTGGAAACGCATTC (((((.(....).))))) are 46 °C and -37.5 kcal/mol.
GAATTAGGAAACTAGTTC (((.(((....))).))): in series [1], the Tm stood at 27.1 °C. In addition, the folding enthalpy in series [2] is -16.8 kcal/mol.
The corresponding values for GAATTCCGAAAGGATTC (((.(((....)))))) are 38.4 °C and -20.2 kcal/mol.
The corresponding values for GAATTCCGAAAGGATTTC (((.(((....))).))) are 40.7 °C and -29.7 kcal/mol.
Regarding GAATTCGAAAGAATTC ((((((....)))))), the Tm in series [1] came out at 54.4 °C. Further, the folding enthalpy in series [2] is -44.9 kcal/mol.
The corresponding values for GAATTCGGAAACGAACTC ((.((((....)))).)) are 33.7 °C and -17.4 kcal/mol.
Take GAATTGGGAAACCAATTC (((((((....))))))): the Tm in series [1] amounted to 54 °C. Further, the folding enthalpy in series [2] is -45 kcal/mol.
For GAATTTGGAAACAAATTC (((((((....))))))), the Tm in series [1] was found to be 52 °C. In addition, the folding enthalpy in series [2] is -45.1 kcal/mol.
The corresponding values for GACAAAACGAAAGTTGTC (((..(((....)))))) are 39.3 °C and -24.8 kcal/mol.
In the case of GACAAAGGAAACTTTGTC (((((((....))))))), the Tm in series [1] turned out to be 53.9 °C. Also, the folding enthalpy in series [2] was -43.8 kcal/mol.
Consider GACAACCCGAAAGGGGTC (((..(((....)))))), for which the Tm in series [1] was found to be 39.1 °C. The folding enthalpy in series [2] is -12.9 kcal/mol.

These data come from the array DNA melting data of Ke et al. (doi:10.1101/2024.01.08.574731).
